The target of data set [1] is T1, Kallikrein-5 (Homo sapiens, UniProt Q9Y337).
T1 sequence (Q9Y337 whole entry): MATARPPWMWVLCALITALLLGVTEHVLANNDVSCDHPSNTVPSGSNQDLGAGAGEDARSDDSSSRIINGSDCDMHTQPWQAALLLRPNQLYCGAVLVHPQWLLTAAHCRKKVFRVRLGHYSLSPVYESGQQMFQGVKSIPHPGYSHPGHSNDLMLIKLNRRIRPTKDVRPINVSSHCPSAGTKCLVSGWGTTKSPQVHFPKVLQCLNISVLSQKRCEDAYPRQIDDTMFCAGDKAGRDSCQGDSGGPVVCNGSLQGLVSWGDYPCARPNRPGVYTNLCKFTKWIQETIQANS
Briefly: Inhibition of human recombinant 6His-Q-FLAG-tagged KLK5 expressed in baculovirus infected Sf9 insect cells using (Tos-Gly-Pro-Arg)2[R110].2TFA as substrate measured at 30 secs interval for 5 mins by FLINT assay. In short, it runs like this:
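Standard KLK5 assay format. Its theoretical tight-binding limit corresponds to pIC50 8.4.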

The next data set addresses Kallikrein-1 (Homo sapiens, UniProt P06870). Description: Inhibition of human recombinant N-terminal His-tagged and enterokinase cleavage site-fused KLK1 (19 to 262 residues) expressed in baculovirus infected Sf9 insect cells using R110 labelled GSK3162232A as substrate measured at 30 secs interval for 5 mins by FLINT assay.
The next data set has as its target Coagulation factor X (Homo sapiens, UniProt P00742). Description: Inhibition of recombinant human C-terminal 10-His-tagged factor Xa (L24 to K488 residues) expressed in baculovirus infected Sf21 insect cells using Mca-RPKPVE-Nval-WRK(Dnp)-NH2 as substrate incubated for 40 mins by FLINT assay.
A further data set deals with T2, Kallikrein-8 (Homo sapiens, UniProt O60259).
T2 sequence (O60259 whole entry): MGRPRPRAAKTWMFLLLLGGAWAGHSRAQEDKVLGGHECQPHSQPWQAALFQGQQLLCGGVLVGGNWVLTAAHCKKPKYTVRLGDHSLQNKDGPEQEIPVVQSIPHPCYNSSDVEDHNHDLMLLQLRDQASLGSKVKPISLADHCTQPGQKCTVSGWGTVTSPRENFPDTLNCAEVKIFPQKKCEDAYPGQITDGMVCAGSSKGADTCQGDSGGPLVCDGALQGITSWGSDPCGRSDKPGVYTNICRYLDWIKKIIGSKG
Briefly: Inhibition of recombinant human C-terminal 10-His-tagged KLK8 (Gln29 to Gly260 residues) expressed in mouse NS0 cells using BOC-VPR-AMC as substrate incubated for 40 mins by FLINT assay.

The target of the next data set is T3, Kallikrein-14 (Homo sapiens, UniProt Q9P0G3).
T3 sequence (Q9P0G3 whole entry): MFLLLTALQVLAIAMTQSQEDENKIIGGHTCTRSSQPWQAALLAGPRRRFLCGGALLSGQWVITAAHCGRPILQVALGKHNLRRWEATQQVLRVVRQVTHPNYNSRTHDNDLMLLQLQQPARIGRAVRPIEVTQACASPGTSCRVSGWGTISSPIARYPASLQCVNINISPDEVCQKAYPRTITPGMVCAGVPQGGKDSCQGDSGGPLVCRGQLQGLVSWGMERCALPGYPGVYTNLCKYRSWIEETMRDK
Briefly: Inhibition of recombinant human C-terminal 10-His-tagged KLK14 (Q19 to M248 residues) expressed in mouse NS0 cells using BOC-VPR-AMC as substrate incubated for 40 mins by FLINT assay.

Data set [2] concerns the target T4, Suppressor of tumorigenicity 14 protein (Homo sapiens, UniProt Q9Y5Y6).
T4 sequence (Q9Y5Y6 whole entry): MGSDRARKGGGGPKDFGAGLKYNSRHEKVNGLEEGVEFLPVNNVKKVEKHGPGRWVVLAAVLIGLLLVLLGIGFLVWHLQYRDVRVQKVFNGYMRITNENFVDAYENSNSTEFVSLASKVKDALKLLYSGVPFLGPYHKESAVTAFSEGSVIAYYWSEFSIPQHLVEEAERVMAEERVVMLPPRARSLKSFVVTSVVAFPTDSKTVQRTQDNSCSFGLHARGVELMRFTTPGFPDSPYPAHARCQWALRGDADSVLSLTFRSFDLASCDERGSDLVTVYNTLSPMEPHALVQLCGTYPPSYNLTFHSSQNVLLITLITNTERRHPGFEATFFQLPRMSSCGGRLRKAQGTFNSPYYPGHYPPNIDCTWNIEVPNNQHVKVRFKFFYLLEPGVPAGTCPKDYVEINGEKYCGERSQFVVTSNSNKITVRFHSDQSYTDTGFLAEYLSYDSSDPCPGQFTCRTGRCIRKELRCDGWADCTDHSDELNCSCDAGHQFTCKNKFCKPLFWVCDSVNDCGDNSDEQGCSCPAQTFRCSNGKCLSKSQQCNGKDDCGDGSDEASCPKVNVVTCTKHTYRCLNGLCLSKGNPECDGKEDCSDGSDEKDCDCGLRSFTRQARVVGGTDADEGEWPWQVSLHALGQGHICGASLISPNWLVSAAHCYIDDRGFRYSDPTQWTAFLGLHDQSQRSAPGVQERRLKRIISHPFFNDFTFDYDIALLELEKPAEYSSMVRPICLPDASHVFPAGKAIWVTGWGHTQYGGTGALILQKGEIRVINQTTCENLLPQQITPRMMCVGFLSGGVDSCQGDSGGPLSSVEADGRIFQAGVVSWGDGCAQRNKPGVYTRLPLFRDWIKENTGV
Briefly: Inhibition of recombinant human N-terminal Met and 6-His-tagged matriptase (G596 to V855 residues) expressed in Escherichia coli using Boc-QAR-AMC as substrate incubated for 40 mins by FLINT assay.

The next data set has as its target Prothrombin (Homo sapiens, UniProt P00734). Briefly: Inhibition of human recombinant C-terminal 10-His-tagged thrombin (M1 to E622 residues) expressed in mouse NS0 cells using BOC-VPR-AMC as substrate incubated for 40 mins by FLINT assay.
A short description of data set [3]: Solubility of the compound in Britton-Robinson buffer at pH 4 measured after 24 hrs. The format is physicochemical. In short, it runs like this: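 Solubility was measured in Britton-Robinson buffers spanning pH 2 to pH 8. Readings were taken after 12 h and 24 h and reported in mg/mL.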
Data set [4] is described as follows: Half life of the compound in Britton-Robinson buffer at pH 4 to 10 at 0.05 mg/ml. The format is physicochemical.
The target in data set [5] is T1, Kallikrein-5. Briefly: Inhibition of human recombinant 6His-Q-FLAG-tagged KLK5 expressed in baculovirus infected Sf9 insect cells using (Tos-Gly-Pro-Arg)2[R110].2TFA as substrate measured at 30 secs interval for 5 mins using 1 x 10'10M enzyme by FLINT assay.
Data set [6] in a line: Genotoxicity in Salmonella typhimurium TA1535 in presence of rat S9 fraction by mini-Ames test. The format is toxicity, subcellular. To be noted: salmonella enterica subsp. enterica serovar typhimurium.
The nature of data set [7]: Genotoxicity in Salmonella typhimurium TA1537 in presence of rat S9 fraction by mini-Ames test. The format is toxicity, subcellular. The following applies: salmonella enterica subsp. enterica serovar typhimurium. (The Ames test uses bacterial strains that need an amino acid and regain growth without it when mutated back.)
Data set [8] is described as follows: Genotoxicity in Salmonella typhimurium TA1535 in absence of rat S9 fraction by mini-Ames test. The format is toxicity. The following applies: salmonella enterica subsp. enterica serovar typhimurium.
Data set [9] can be described thus: Genotoxicity in Salmonella typhimurium TA1537 in absence of rat S9 fraction by mini-Ames test. To be noted: salmonella enterica subsp. enterica serovar typhimurium. The format is toxicity.
Data set [10] can be described thus: Genotoxicity in Salmonella typhimurium TA100 in absence of rat S9 fraction by mini-Ames test. The format is toxicity. The following applies: salmonella enterica subsp. enterica serovar typhimurium.

For `Cl.N=C(N)c1ccc([C@H]2Cc3ccc(C(F)(F)F)cc3B(O)O2)cc1OCc1cccnc1`, the IC50 on Kallikrein-5 [1] is 5.01 nM; at Kallikrein-1 it was 251 nM; on Coagulation factor X, 398 nM; at Kallikrein-8 it was 6.31 nM; at Kallikrein-14 it was 31.6 nM; in data set [2] it was 1260 nM. Besides, the concentration for half-maximal inhibition (IC50) on Prothrombin is 1260 nM; at Kallikrein-5 [5], less than 0.316 nM. This compound came in with a solubility at 24 h in data set [3] greater than 9000 µg/mL. The half-life at 0.05 mg/ml in data set [4] was greater than 41.7 days. Also, the Activity entry in data set [6], in data set [7], in data set [8], in data set [9] and in data set [10] was “Non-Toxic” throughout.

A word on the IC50: it is the concentration that gives 50% inhibition. What is called solubility is how much of the substance goes into solution per volume. Read a low solubility as a poorly soluble substance. A word on the half-life: it is how long it takes for the measured level to halve. Low values mean rapid decline, high ones slow decline.
